Measured values taken from ChEMBL document CHEMBL1142624, “Nematicidal constituents of the aerial parts of Lantana camara” (2000).

Key:
Type in all cases: functional
Meloidogyne incognita [1] = assay: Nematicidal activity against Meloidogyne incognita assessed as larval mortality at 1% drug concentration after 72 hrs
Procedure, shortened: (§1)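 Larvae were held in Petri dishes with test solutions diluted from stock to 1.0%, alongside a furadan standard and a distilled water control, at 28 ± 2 °C for up to 72 h. Each treatment was replicated twice. At 24, 48 and 72 h, one dish per treatment was scored for mortality under a stereomicroscope. Immobility was confirmed as irreversible by transfer to distilled water. Percent mortality was averaged over three replicates.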

Meloidogyne incognita [2] = assay: Nematicidal activity against Meloidogyne incognita assessed as larval mortality at 1% drug concentration after 48 hrs; procedure, shortened: as §1
Meloidogyne incognita [3] = assay: Nematicidal activity against Meloidogyne incognita assessed as larval mortality at 1% drug concentration after 24 hrs; procedure, shortened: as §1

| SMILES | Activity (Meloidogyne incognita [1]) | Activity (Meloidogyne incognita [2]) | Activity (Meloidogyne incognita [3]) |
| --- | --- | --- | --- |
| CC(=O)O[C@@H]1C[C@@H](C)[C@H](C)[C@H]2C3=CC[C@@H]4[C@]56CC[C@@](O)(OC5)C(C)(C)C6CC[C@@]4(C)[C@]3(C)CC[C@]21C(=O)O (some centres not stated) [CAMARINIC ACID] | 100% | 100% | 100% |
| CNC(=O)Oc1cccc2c1OC(C)(C)C2 [CARBOFURAN] | 100% | 100% | 100% |
| COc1ccc(-c2cc(=O)c3c(O)c(OC)c(O[C@@H]4O[C@H](COC(C)=O)[C@@H](O)[C@H](O)[C@H]4O)cc3o2)cc1 [LANTANONE] | 95% | 95% | 90% |
| COc1ccc(-c2cc(=O)c3c(O)c(OC)c(O[C@@H]4O[C@H](CO)[C@@H](O)[C@H](O)[C@H]4O)cc3o2)cc1 [LINAROSIDE] | 90% | 90% | 85% |
